Calls of active or inactive are those of the source. No cut-off for these calls is given here.
Tests used:
[1] = biological target: T1, Myosin light chain kinase, smooth muscle (Homo sapiens, UniProt Q15746); assay: Inhibition of MLCK by HTRF assay
[2] = biological target: T2, Epidermal growth factor receptor (Homo sapiens, UniProt P00533); assay: Inhibition of EGFR by HTRF assay
[3] = biological target: T1, Myosin light chain kinase, smooth muscle; assay: Inhibition of MLCK up to 40 uM by HTRF assay
How it was run: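 HTRF activity assay with peptide substrate STK1 at 375 nM and ATP at its Km (18 µM), in the presence of Ca2+/calmodulin. Kinase and inhibitor preincubated 30 min, then ATP plus substrate added. Detection by Eu-cryptate anti-phospho-STK1 antibody and streptavidin-XL665, with the 665/620 nm FRET ratio read. Eight inhibitor concentrations, Hill 4-parameter fit. At least two independent runs, each in duplicate. NI means no inhibition up to 40 µM.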

[4] = biological target: T2, Epidermal growth factor receptor; assay: Inhibition of EGFR up to 40 uM by HTRF assay

T2 sequence (P00533 whole entry): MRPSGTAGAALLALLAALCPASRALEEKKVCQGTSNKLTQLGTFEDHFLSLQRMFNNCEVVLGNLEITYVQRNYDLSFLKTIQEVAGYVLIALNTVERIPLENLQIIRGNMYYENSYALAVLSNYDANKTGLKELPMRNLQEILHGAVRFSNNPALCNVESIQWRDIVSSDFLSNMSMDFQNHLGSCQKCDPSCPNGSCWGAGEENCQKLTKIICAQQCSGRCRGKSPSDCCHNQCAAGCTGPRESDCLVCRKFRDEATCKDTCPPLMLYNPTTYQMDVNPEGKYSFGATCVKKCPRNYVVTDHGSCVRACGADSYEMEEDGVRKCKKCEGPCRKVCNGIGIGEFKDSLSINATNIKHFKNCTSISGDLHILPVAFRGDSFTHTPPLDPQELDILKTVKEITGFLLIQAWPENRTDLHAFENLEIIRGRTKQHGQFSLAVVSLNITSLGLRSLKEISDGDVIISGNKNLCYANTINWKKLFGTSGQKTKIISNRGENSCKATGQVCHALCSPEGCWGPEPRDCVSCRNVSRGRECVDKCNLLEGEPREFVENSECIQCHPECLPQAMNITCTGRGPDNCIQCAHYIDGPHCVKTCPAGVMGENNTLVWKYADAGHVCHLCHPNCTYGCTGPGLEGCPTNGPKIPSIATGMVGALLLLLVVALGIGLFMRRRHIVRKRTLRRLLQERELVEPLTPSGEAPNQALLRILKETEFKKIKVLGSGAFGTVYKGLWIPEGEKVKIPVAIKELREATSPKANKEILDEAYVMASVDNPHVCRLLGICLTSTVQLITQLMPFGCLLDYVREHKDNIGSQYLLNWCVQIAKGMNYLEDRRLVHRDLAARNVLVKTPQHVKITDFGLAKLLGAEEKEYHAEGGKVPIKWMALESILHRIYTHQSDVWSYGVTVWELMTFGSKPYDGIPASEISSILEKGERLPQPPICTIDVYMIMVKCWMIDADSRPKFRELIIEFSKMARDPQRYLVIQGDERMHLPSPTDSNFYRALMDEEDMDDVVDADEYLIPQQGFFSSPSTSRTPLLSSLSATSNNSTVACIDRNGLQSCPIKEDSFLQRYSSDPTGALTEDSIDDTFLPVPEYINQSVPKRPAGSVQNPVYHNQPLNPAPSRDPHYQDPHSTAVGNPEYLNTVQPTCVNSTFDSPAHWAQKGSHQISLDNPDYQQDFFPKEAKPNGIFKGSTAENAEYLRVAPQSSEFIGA
T1 sequence (Q15746 whole entry): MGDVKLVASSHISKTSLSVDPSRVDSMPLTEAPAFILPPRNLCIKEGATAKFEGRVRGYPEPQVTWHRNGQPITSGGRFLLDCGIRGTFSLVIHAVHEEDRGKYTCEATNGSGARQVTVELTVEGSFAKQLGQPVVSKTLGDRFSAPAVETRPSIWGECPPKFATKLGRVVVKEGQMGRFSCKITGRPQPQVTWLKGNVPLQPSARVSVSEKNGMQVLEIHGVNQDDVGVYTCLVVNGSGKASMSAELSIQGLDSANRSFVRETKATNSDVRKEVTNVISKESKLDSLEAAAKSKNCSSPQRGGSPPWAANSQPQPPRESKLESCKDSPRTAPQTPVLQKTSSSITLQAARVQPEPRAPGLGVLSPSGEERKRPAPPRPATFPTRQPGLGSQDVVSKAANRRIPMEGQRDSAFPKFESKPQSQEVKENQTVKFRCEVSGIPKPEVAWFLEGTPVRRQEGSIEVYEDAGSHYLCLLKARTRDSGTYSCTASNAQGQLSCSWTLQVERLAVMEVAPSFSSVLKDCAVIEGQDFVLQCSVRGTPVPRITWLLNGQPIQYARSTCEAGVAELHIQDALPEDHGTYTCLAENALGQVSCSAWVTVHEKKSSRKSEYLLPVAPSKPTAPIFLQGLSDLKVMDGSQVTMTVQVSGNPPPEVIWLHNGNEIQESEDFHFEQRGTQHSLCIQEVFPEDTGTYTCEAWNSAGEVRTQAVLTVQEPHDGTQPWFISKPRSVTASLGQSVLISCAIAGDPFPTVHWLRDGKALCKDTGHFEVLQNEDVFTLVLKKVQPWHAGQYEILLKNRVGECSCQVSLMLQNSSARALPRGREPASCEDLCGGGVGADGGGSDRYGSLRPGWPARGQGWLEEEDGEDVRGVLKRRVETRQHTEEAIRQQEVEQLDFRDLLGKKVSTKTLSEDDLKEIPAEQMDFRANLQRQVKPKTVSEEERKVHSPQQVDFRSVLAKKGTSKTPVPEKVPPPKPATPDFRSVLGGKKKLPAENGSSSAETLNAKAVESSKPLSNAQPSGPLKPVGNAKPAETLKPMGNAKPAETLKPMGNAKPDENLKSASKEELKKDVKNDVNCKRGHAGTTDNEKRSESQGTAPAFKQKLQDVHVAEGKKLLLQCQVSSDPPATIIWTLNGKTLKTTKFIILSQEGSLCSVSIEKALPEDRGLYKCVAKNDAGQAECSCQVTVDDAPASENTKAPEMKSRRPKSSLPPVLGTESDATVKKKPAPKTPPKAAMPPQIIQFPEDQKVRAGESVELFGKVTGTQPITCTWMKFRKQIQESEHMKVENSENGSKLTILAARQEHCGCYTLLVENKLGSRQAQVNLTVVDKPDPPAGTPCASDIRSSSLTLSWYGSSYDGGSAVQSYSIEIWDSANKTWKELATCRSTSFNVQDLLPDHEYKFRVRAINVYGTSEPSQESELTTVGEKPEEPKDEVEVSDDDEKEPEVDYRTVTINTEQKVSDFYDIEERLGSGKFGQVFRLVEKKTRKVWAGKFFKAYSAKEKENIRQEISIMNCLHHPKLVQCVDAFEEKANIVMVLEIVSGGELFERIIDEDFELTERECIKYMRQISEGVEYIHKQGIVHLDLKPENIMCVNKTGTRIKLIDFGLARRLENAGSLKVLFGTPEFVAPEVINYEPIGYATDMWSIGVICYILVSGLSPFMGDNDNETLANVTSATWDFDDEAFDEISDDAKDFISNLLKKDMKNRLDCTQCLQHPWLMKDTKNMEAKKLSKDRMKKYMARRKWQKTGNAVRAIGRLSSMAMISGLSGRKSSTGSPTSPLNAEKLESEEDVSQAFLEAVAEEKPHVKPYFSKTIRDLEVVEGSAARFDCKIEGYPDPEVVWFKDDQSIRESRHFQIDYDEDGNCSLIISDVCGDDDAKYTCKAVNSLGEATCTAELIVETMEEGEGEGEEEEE

IC50 [2]	inhibition [3]	SMILES	further results
–	–	O=S(=O)(c1cccc2cnccc12)N1CCCNCC1 [FASUDIL]	IC50 [1]: 21.6 µM; Ki [1]: 36 µM
–	–	NCCCCCCNS(=O)(=O)c1cccc2c(Cl)cccc12	Ki [1]: 110 µM
–	–	O=S(=O)(c1cccc2c(I)cccc12)N1CCCNCC1	Ki [1]: 0.3 µM
45.2 µM	inactive	N#Cc1cnc(Nc2cccc(Br)c2)c2cc(NC(=O)c3ccoc3)ccc12	–
6.9 µM	inactive	N#Cc1cnc(Nc2cccc(Br)c2)c2cc(NC(=O)CCN3CCOCC3)ccc12	–
12.8 µM	inactive	CCOC(=O)Nc1ccc2c(C#N)cnc(Nc3cccc(Br)c3)c2c1	–
–	–	COC[C@H]1OC(=O)c2coc3c2[C@@]1(C)C1=C(C3=O)[C@@H]2CCC(=O)[C@@]2(C)C[C@H]1OC(C)=O [WORTMANNIN]	IC50 [1]: 0.17 µM
55.6 µM	inactive	N#Cc1cnc(Nc2cccc(Br)c2)c2cc(NC(=O)c3ccco3)ccc12	–
–	inactive	N#Cc1cnc(Nc2cccc(Br)c2)c2cc(NC(=O)c3cc4ccccc4[nH]3)ccc12	inhibition [4]: inactive
20.8 µM	inactive	CCC(=O)Nc1ccc2c(C#N)cnc(Nc3cccc(Br)c3)c2c1	–
2.2 µM	inactive	N#Cc1cnc(Nc2cccc(Br)c2)c2cc(NC(=O)[C@@H]3CCC(=O)N3)ccc12	–

Source: ChEMBL document CHEMBL1641579, “Synthesis and biological evaluation of 7-substituted-1-(3-bromophenylamino)isoquinoline-4-carbonitriles as inhibitors of myosin light chain kinase and epidermal growth factor receptor” (Bioorg Med Chem, 2011)
